Assay outcomes: PubChem BioAssay, Johns Hopkins Ion Channel Center
In the library only some 3.1% were active in any assay of this set; here they are far more common.
KCNQ1 inh = inhibitors of human KCNQ1 channel, primary screen, cell-based, thallium flux, high-throughput. Potassium voltage-gated channel subfamily KQT member 1 (Homo sapiens), P51787. CHO-K1 KCNQ1, FluxOR thallium flux fluorescence; stronger effect = higher value. B-score at 10 µM. hit rate 1.3% among 310,000;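 active = compounds whose thallium flux B-score, printed positive for inhibition, exceeds three library SD while starting fluorescence stays within three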;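 also: channel opened by potassium depolarization with thallium stimulus after 20 min compound exposure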
KCNK3 block = human KCNK3 channel inhibitors, primary screen, CHO cells, FluxOR thallium flux, B-score. FluxOR fluorescence; stronger effect = lower value. Potassium channel subfamily K member 3 (Homo sapiens), O14649. B-score at 10 µM. hit rate 0.84% among 340,000;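 active = B-score under library mean minus 4 SD, starting fluorescence ratio at most library mean plus 5 SD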;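 also: more negative B-score means stronger inhibition of thallium flux through KCNK3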
KCNK9 inh = KCNK9 potassium channel inhibitors, primary screen, HEK293 cells, thallium flux | hit rate 1.2% among 310,000 | B-score at 10 µM | Potassium channel subfamily K member 9 (Homo sapiens), Q9NPC2 | FluxOR thallium flux fluorescence; stronger effect = lower value;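 active = ratio B-score over 3 SD below the library mean, with starting fluorescence within 5 SD of its mean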;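 also: negative B-score means less thallium flux so channel inhibition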
hERG rescue = hERG rescue from dofetilide block, primary screen, cell-based, CHO-hERG, FluxOR thallium flux, dofetilide IC70. AID 1511, 2009. dofetilide IC70 present. hit rate 0.51% among 310,000. activation (rescue from dofetilide block), less the hit threshold, % at 10 µM;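 active = activation above the mean of controls blocked by dofetilide plus 5 SD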;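 also: thallium influx through hERG after potassium depolarization seen as dye fluorescence rise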
KCNQ1 pot = potentiators or activators of KCNQ1 channel, primary screen, cell-based, thallium flux, high-throughput. CHO-K1 KCNQ1, thallium flux FluxOR fluorescence; stronger effect = higher value. AID 2648, 2010. hit rate 0.35% among 310,000. B-score at 10 µM;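 active = fluorescence ratio B-score, a plate-corrected score, at least three library SD, with initial intensity B-score within 5 SD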
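System: Stable KCNQ1 CHO-K1 line | Incubation: 90 min dye loading and 20 min compound exposure, both at room temperature | Measure: Ratio B score | Medium: Assay buffer for compound exposure, DMSO matched across wells | Compound dosing: Single-concentration screen | Probe or stimulus: K+/Tl+ depolarizing stimulus | Measured by: Kinetic FluxOR fluorescence, 10 s baseline plus 110 s post-stimulus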
KCNK3 confirm = retest of human KCNK3 channel inhibitors, confirmation, CHO cells, FluxOR thallium flux, triplicate. shares compounds with KCNK3 block. FluxOR fluorescence; 0% buffer, 100% carvedilol maximal block. ratio percent of control, % at 10 µM. hit rate 99% among 2,400;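 active = ratio percent of control, averaged over triplicates, above buffer control mean plus 5 SD, cut at about 64% in these data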;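 also: ratio is the fluorescence rise from min to max over baseline after thallium stimulus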
KCNK3 uninduced = thallium flux inhibition in non-induced cells, primary screen, counter-screen for KCNK3 inhibitor project, cell-based, non-induced KCNK3 line, FluxOR thallium, triplicate; hit rate 40% among 2,400; thallium flux ratio (lower = more inhibition) at 10 µM; non-induced KCNK3 parental cells; stronger effect = lower value; shares compounds with KCNK3 block;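 active = thallium flux ratio, averaged over three wells, more than 5 SD below the buffer control mean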;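 also: host cells are CHO cells without KCNK3 induction; ratio is peak minus trough fluorescence over baseline then normalized to buffer controls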
Active calls of the source: *; i = inactive; nt = no result given.

SMILES	KCNQ1 inh	KCNK3 block	KCNK9 inh	hERG rescue	KCNQ1 pot	KCNK3 confirm	KCNK3 uninduced
O=C(COc1ccc(Cl)cc1Cl)N1CCN(C(=O)c2ccco2)CC1	i	i	i	-8	i	nt	nt
C/C(=N\N(Cc1ccccc1)c1ccccc1)c1cccnc1	i	i	i	-3	i	nt	nt
c1cnc(SCCCOc2ccc3ccccc3c2)nc1	i	-10*	i	-8	i	114*	0.14*
CC(C1CC1)N(Cc1ccccc1)C(=S)Nc1ccccc1 (centres undefined)	i	-12*	i	-8	i	113*	i
COc1cc(/C=C2\C(=O)ON=C2c2ccccc2)cc(Cl)c1O	i	-8.9*	i	-43	i	115*	0.14*
COc1cccc(CNC(=O)CCS(=O)(=O)c2cccc3nsnc23)c1	i	i	i	-3	i	nt	nt
COc1ccc2cc(C(=O)/C=C/c3cc(OC)c(O)c(OC)c3)ccc2c1	i	-9.8*	i	-11	i	131*	0.13*
COc1ccc(OC)c(Nc2nc(NCc3ccco3)c3ccccc3n2)c1	i	-17*	i	-9	i	134*	0.15*
O=C(c1ccc(Cl)c(S(=O)(=O)N2CCCCC2)c1)N1CCCC(C(F)(F)F)C1 (centres undefined)	nt	i	nt	nt	nt	nt	nt
C=CCOc1ccc(C(=O)c2ccccc2)c(OCC(=O)NC2(C#N)CCCC2)c1	i	-8.7*	i	-12	i	90*	i
CNC(=O)/C(C#N)=C/c1c(N2CCN(c3cccc(Cl)c3)CC2)nc2c(C)cccn2c1=O	i	i	i	-5	i	nt	nt
CC(=O)N1c2ccc(S(=O)(=O)N3CCCCC3)cc2CC1C(=O)Nc1ccc(F)cc1C (centres undefined)	i	-10*	i	-9	i	91*	i
CS(=O)(=O)c1ccccc1-c1nnc(NC(=O)c2ccc3ncsc3c2)o1	i	i	i	-4	i	nt	nt
COc1ccc(CCN2C(=O)CSC2c2ccc(F)cc2)cc1 (centres undefined)	i	i	i	-7	i	nt	nt
Clc1ccc(C2Nc3ccccc3-n3cccc32)cc1 (centres undefined)	i	-13*	i	-12	i	114*	0.16*
COc1ccc(C(=O)CCc2ccccc2)c(O)c1	i	i	i	-5	i	nt	nt
CC=Cc1cc(OC)c2c(c1)C(C)C(c1ccc(O)c(OC)c1)O2 (centres undefined)	nt	i	nt	nt	nt	nt	nt
Cc1ccc(NC(=O)c2ccc(F)cc2)cc1S(=O)(=O)N1CCCCCC1	i	-11*	i	-12	i	101*	i
O=C(CCC(=O)Nc1nnc(C2CCCCC2)s1)NCc1ccccc1	i	i	i	-3	i	nt	nt
Cn1nc(OC(=O)Nc2ccc(F)cc2)cc1C(F)(F)F	i	i	i	-4	i	nt	nt
N#CC1=C(S)N(c2ccccc2)C(c2ccc(-c3cc(Cl)ccc3Cl)o2)NC1=O (centres undefined)	i	i	i	-16	i	nt	nt
COc1ccc(C)cc1NC(=O)c1ccc(S(=O)(=O)N2CCCCC2)cc1	i	-9.7*	i	-13	i	106*	0.16*
Cc1ccc(C(=O)Nc2cccc(-c3nc4ncccc4o3)c2)cc1	i	-10*	i	-18	i	90*	i
Clc1ccccc1-c1nc(-c2ccc(Br)o2)no1	i	-10*	i	-2	i	123*	0.15*
